In PMC8586590 (Bioactive Materials, 2021):

Columns and labels:
[1] = system: HepG2 cells; assay: Cell inhibition, MTT assay; format: cell-based; conditions: Homo sapiens, HepG2, 48 h
[2] = system: HepG2 3D multicellular spheroids; assay: Multicellular spheroid; format: cell-based; conditions: HepG2 MCSs, 100 μM, medium replaced every two days, 7 days, N=3
In short: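 HepG2 3D spheroids held in 100 μM formulation, with medium replaced every two days; drug-free medium served as control. Spheroid volume calculated as V = 4/3πr³ from the radius and expressed relative to each spheroid's day-0 volume. Mean ± SD, N = 3.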

[3] = format: in vivo, Balb/c nude mice; conditions: i.v., 3 mg/kg HCPT-equivalent
In short: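 Normal Balb/c nude mice (4–6 weeks, 16–19 g), six groups of five including saline, treated three times. Eye blood taken on days 1 and 5 after the third dose. For haematology, 300 μL into heparinised tubes; for biochemistry, 500 μL, centrifuged at 2500×g for 15 min and the supernatant used. Xenograft mice: body weight every three days and H&E of major organs at study end.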

[4] = system: HepG2-luci cells; assay: Lung metastasis model; format: in vivo, Balb/c nude mice; conditions: after 30 days, i.v., 3 mg/kg HCPT equivalent, four injections, N=5
In short: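 Balb/c nude mice (4–6 weeks, 20 ± 2 g) received 1 × 10⁶ HepG2-luci cells in 200 μL serum-free DMEM via the tail vein. Six days later (day 0) they were randomised into six groups of five and dosed i.v. at 3 mg/kg HCPT-equivalent on days 0, 3, 6 and 9. Study ended at day 30: lungs fixed in Bouin's for 24 h and photographed, then formalin-fixed paraffin sections stained with H&E.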

For `CC[C@@]1(O)C(=O)OCc2c1cc1n(c2=O)Cc2cc3cc(O)ccc3nc2-1` [HCPT, 10-hydroxycamptothecin], the IC50 [1] was 0.84 µM, the “MCS volume relative to initial volume” value [2] was “stable volume” and the “blood parameters RBC, WBC, HGB, PLT (hematotoxicity)” value ([3]; three times, N=5) was “deteriorated”. For the same molecule, the “body weight during treatment” value ([3]; tumor-bearing mice) was “obvious weight loss” and the “bioluminescence signal of HepG2-luci cells in the lung” value [4] was “the strongest”.
